Assay results from different studies.
Each line is one published result; the experiments were not run side by side.
OPRK1: Kappa-type opioid receptor (OPRK1, Homo sapiens, UniProt P41145)

SMILES	target	effect on	method	setting	Ki [nM]
Oc1ccc2c3c1O[C@H]1c4ncc(-c5ccccc5)cc4C[C@@]4(OCCCc5cccnc5)[C@@H](C2)N(CC2CC2)CC[C@]314	OPRK1	cell-free assay			5.3
CCCC[C@@H](NC(=O)[C@@H](N)Cc1ccc(O)cc1)C(=O)NCC(=O)N[C@@H](Cc1ccc(F)cc1)C(=O)N(C)CCC[C@@]1(c2ccc(F)cc2)OCc2cc(C#N)ccc21	OPRK1	cell-free assay			68
Fc1ccccc1CC(c1ccccc1)N1CCCC1 (centres unmarked)	OPRK1	ligand displacement	radioligand		642
C[C@H]1[C@H]2Cc3ccc(O)cc3[C@]1(C)CCN2CC1CC1	Kappa-type opioid receptor (OPRK1, Homo sapiens, UniProt P41145, I135L)	cell-free assay			2.95
C[C@@H](NC(=O)[C@@H](N)Cc1ccc(O)cc1)C(=O)NCC(=O)N[C@@H](Cc1ccccc1)C(=O)N(C)CCC[C@@]1(c2ccc(F)cc2)OCc2cc(C#N)ccc21	OPRK1	cell-free assay			86
CN[C@]1(c2ccccc2Cl)CCCCC1=O	OPRK1	ligand displacement	radioligand		8500
Cc1cc(O)cc(C)c1C[C@H](N)C(=O)N1CCc2ccc(Cc3ccccc3N)cc2C1	OPRK1	ligand displacement	radioligand	cell membranes	25
C[C@@H](NC(=O)[C@@H](N)Cc1ccc(O)cc1)C(=O)NCC(=O)N[C@@H](Cc1ccc(Cl)cc1)C(=O)N(C)CCC[C@@]1(c2ccc(F)cc2)OCc2cc(C#N)ccc21	OPRK1	cell-free assay			43
Cc1cc(O)cc(C)c1C[C@H](N)C(=O)N1CCc2ccc(Cc3ccccc3[N+](=O)[O-])cc2C1	OPRK1	ligand displacement	radioligand	cell membranes	2.6
CC(=O)Nc1ccccc1-c1cnc2c(c1)C[C@@]1(OCCCc3ccccc3)[C@H]3Cc4ccc(O)c5c4[C@@]1(CCN3CC1CC1)[C@H]2O5	OPRK1	cell-free assay			13.5
Cc1ccc(Cc2ccc3c(c2)CN(C(=O)[C@@H](N)Cc2c(C)cc(O)cc2C)CC3)cc1	OPRK1	ligand displacement	radioligand	cell membranes	233
COc1ccsc1CNCC[C@@]1(c2ccccn2)CCOC2(CCCC2)C1	OPRK1	cell-free assay			2700
Cc1cc(O)cc(C)c1C[C@H](N)C(=O)N1CCc2ccc(Cc3ccc([N+](=O)[O-])cc3)cc2C1	OPRK1	ligand displacement	radioligand	cell membranes	22
CC[C@H](C)[C@H](NC(=O)[C@H](CCCNC(=N)N)NC(=O)[C@H](CC(C)C)NC(=O)[C@@H](N)Cc1ccccc1)C(=O)N[C@@H](CCCNC(=N)N)C(=O)N1CCC[C@H]1C(=O)N[C@@H](CCCCN)C(=O)O	OPRK1	ligand displacement	radioligand		> 10000
